Measurements from ChEMBL document CHEMBL1641579, “Synthesis and biological evaluation of 7-substituted-1-(3-bromophenylamino)isoquinoline-4-carbonitriles as inhibitors of myosin light chain kinase and epidermal growth factor receptor” (Bioorg Med Chem, 2011).
Active and inactive are the calls of the source. The calls are words filed in the database; no cut-off is given here.

Key:
[1] = test system: NCI-H2122; test: Growth inhibition of human NCI-H2122 cells assessed as ATP level after 96 hrs by CellTiter-Glo assay; format: functional; conditions: NCI-H2122, 96 h
[2] = Growth inhibition of human NCI-H1819 cells assessed as ATP level after 96 hrs by CellTiter-Glo assay; format: functional; conditions: NCI-H1819, 96 h
In short: (§1)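 NSCLC lines maintained as previously described, authenticated by mutational analysis and SNP arrays. Cells seeded and incubated 24 h, then given compound (DMSO stocks) as 10 threefold serial dilutions. Viability read after 96 h as cellular ATP content (CellTiter-Glo). GI50 derived by curve fitting of half-maximal inhibition.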

[3] = Growth inhibition of human HCC15 cells assessed as ATP level after 96 hrs by CellTiter-Glo assay; format: functional; conditions: HCC15, 96 h
In short: (§2)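 NSCLC lines maintained as in earlier work and authenticated by mutational analysis and SNP arrays. Cells were plated in 384-well format and allowed 24 h before compound addition as 10 threefold serial dilutions (DMSO stocks). After 96 h, viability was read as cellular ATP by CellTiter-Glo. GI50 was fitted with an R package.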

[4] = test system: A-427; test: Growth inhibition of human A427 cells assessed as ATP level after 96 hrs by CellTiter-Glo assay; format: functional; conditions: A-427, 96 h; in short: as §2
[5] = Growth inhibition of human H441 cells assessed as ATP level after 96 hrs by CellTiter-Glo assay; format: functional; conditions: NCI-H441, 96 h; in short: as §2
[6] = test system: NCI-H157; test: Growth inhibition of human NCI-H157 cells assessed as ATP level after 96 hrs by CellTiter-Glo assay; format: functional; conditions: NCI-H157, 96 h; in short: as §2
[7] = Growth inhibition of human NCI-H3122 cells assessed as ATP level after 96 hrs by CellTiter-Glo assay; format: functional; conditions: NCI-H3122, 96 h
[8] = Growth inhibition of human HCC78 cells assessed as ATP level after 96 hrs by CellTiter-Glo assay; format: functional; conditions: HCC78, 96 h; in short: as §2
[9] = test system: NCI-H2347; test: Growth inhibition of human NCI-H2347 cells assessed as ATP level after 96 hrs by CellTiter-Glo assay; format: functional; conditions: NCI-H2347, 96 h
[10] = Growth inhibition of human COLO699 cells assessed as ATP level after 96 hrs by CellTiter-Glo assay; format: functional; conditions: COLO 699, 96 h; in short: as §2
[11] = Growth inhibition of human NCI-H2172 cells assessed as ATP level after 96 hrs by CellTiter-Glo assay; format: functional; conditions: NCI-H2172, 96 h
[12] = test system: NCI-H1993; test: Growth inhibition of human NCI-H1993 cells assessed as ATP level after 96 hrs by CellTiter-Glo assay; format: functional; conditions: NCI-H1993, 96 h
[13] = Growth inhibition of human HCC1359 cells assessed as ATP level after 96 hrs by CellTiter-Glo assay; format: functional; in short: as §2
[14] = test system: NCI-H647; test: Growth inhibition of human NCI-H647 cells assessed as ATP level after 96 hrs by CellTiter-Glo assay; format: functional; conditions: NCI-H647, 96 h
[15] = test system: NCI-H2087; test: Growth inhibition of human NCI-H2087 cells assessed as ATP level after 96 hrs by CellTiter-Glo assay; format: functional; conditions: NCI-H2087, 96 h
[16] = test system: EKVX; test: Growth inhibition of human EKVX cells assessed as ATP level after 96 hrs by CellTiter-Glo assay; format: functional; in short: as §2
[17] = test system: HOP-62; test: Growth inhibition of human HOP62 cells assessed as ATP level after 96 hrs by CellTiter-Glo assay; format: functional; conditions: HOP-62, 96 h; in short: as §2
[18] = Growth inhibition of human NCI-H1944 cells assessed as ATP level after 96 hrs by CellTiter-Glo assay; format: functional; conditions: NCI-H1944, 96 h
In short: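 Human NSCLC cells, maintained as described previously and authenticated by mutational analysis and SNP arrays, were plated and incubated 24 h. Compounds were dissolved in DMSO and added as 10 threefold serial dilutions. Viability was read after 96 h as cellular ATP content by luminescence, and half-maximal inhibitory concentrations were fitted to give GI50.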

[19] = Growth inhibition of human HCC44 cells assessed as ATP level after 96 hrs by CellTiter-Glo assay; format: functional; conditions: HCC44, 96 h; in short: as §2
[20] = test system: NCI-H1770; test: Growth inhibition of human NCI-H1770 cells assessed as ATP level after 96 hrs by CellTiter-Glo assay; format: functional; conditions: NCI-H1770, 96 h; in short: as §2
[21] = Growth inhibition of human HCC1195 cells assessed as ATP level after 96 hrs by CellTiter-Glo assay; format: functional; in short: as §2
[22] = test system: Epidermal growth factor receptor (Homo sapiens), P00533 [T790M]; test: Inhibition of EGFR T790M mutant activation expressed in human drug-resistant H1975 cells; format: cell-based
Epidermal growth factor receptor (Homo sapiens), P00533 [T790M], sequence (P00533 whole entry T790M): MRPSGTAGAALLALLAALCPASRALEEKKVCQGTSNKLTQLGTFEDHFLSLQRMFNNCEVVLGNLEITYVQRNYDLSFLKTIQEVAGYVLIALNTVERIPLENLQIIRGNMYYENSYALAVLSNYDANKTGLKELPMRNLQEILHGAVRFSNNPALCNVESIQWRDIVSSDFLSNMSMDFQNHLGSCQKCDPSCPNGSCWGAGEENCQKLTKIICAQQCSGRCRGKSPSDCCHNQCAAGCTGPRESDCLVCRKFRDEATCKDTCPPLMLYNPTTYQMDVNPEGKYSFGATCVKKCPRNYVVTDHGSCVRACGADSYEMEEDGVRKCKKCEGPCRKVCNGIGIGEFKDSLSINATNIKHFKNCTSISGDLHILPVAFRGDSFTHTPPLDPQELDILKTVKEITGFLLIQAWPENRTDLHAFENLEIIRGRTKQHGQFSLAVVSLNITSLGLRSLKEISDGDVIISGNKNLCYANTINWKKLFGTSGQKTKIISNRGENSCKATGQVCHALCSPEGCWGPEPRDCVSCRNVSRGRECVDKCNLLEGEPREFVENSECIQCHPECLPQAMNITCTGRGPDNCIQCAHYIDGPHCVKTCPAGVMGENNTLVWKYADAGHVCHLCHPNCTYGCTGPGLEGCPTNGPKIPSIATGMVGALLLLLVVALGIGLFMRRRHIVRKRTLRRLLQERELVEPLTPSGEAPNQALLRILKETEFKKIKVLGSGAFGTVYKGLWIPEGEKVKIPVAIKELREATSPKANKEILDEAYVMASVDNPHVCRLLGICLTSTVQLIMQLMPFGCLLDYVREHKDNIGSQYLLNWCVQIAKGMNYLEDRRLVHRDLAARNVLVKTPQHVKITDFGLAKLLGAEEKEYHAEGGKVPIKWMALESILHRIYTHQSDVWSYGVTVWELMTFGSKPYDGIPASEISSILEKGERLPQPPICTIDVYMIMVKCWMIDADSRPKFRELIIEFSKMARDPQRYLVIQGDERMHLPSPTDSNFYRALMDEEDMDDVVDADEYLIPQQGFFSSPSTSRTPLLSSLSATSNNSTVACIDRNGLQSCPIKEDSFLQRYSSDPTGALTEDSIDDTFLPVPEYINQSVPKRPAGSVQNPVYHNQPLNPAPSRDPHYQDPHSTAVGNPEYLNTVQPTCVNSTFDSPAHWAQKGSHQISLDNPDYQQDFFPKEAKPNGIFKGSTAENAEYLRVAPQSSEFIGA

[23] = Growth inhibition of human H3255 cells assessed as ATP level after 96 hrs by CellTiter-Glo assay; format: functional; conditions: NCI-H3255, 96 h; in short: as §2
[24] = test system: NCI-H2009; test: Growth inhibition of human NCI-H2009 cells assessed as ATP level after 96 hrs by CellTiter-Glo assay; format: functional; conditions: NCI-H2009, 96 h
[25] = test system: PC-9; test: Growth inhibition of human PC9 cells assessed as ATP level after 96 hrs by CellTiter-Glo assay; format: functional; conditions: PC-9, 96 h
[26] = Growth inhibition of human NCI-H322 cells assessed as ATP level after 96 hrs by CellTiter-Glo assay; format: functional; conditions: NCI-H322, 96 h
[27] = test system: DV-90; test: Growth inhibition of human DV90 cells assessed as ATP level after 96 hrs by CellTiter-Glo assay; format: functional; conditions: DV-90, 96 h; in short: as §2
[28] = test system: SK-LU-1; test: Growth inhibition of human SKLU1 cells assessed as ATP level after 96 hrs by CellTiter-Glo assay; format: functional; conditions: SK-LU-1, 96 h
[29] = Growth inhibition of human LouNH91 cells assessed as ATP level after 96 hrs by CellTiter-Glo assay; format: functional; conditions: LOU-NH91, 96 h; in short: as §2
[30] = test system: NCI-H1838; test: Growth inhibition of human NCI-H1838 cells assessed as ATP level after 96 hrs by CellTiter-Glo assay; format: functional; conditions: NCI-H1838, 96 h; in short: as §1
[31] = test system: NCI-H1355; test: Growth inhibition of human NCI-H1355 cells assessed as ATP level after 96 hrs by CellTiter-Glo assay; format: functional; conditions: NCI-H1355, 96 h; in short: as §2
[32] = test system: NCI-H1648; test: Growth inhibition of human NCI-H1648 cells assessed as ATP level after 96 hrs by CellTiter-Glo assay; format: functional; conditions: NCI-H1648, 96 h; in short: as §2
[33] = test system: NCI-H358; test: Growth inhibition of human NCI-H358 cells assessed as ATP level after 96 hrs by CellTiter-Glo assay; format: functional; conditions: NCI-H358, 96 h
[34] = test system: NCI-H28; test: Growth inhibition of human NCI-H28 cells assessed as ATP level after 96 hrs by CellTiter-Glo assay; format: functional; conditions: NCI-H28, 96 h
[35] = test system: NCI-H520; test: Growth inhibition of human NCI-H520 cells assessed as ATP level after 96 hrs by CellTiter-Glo assay; format: functional; conditions: NCI-H520, 96 h

GI50 [1]: 18.8 µM | GI50 [6]: 12 µM | GI50 [9]: 22.9 µM | GI50 [12]: 12.9 µM | GI50 [14]: 26.3 µM | GI50 [15]: 17 µM | GI50 [20]: 9.02 µM | inhibition [22]: Active | GI50 [24]: 26.3 µM | GI50 [25]: 4.68 µM | GI50 [28]: 16.6 µM | GI50 [30]: 18.2 µM | GI50 [31]: 22.9 µM | GI50 [32]: 21.1 µM | GI50 [33]: 14.5 µM | GI50 [34]: 24.8 µM | GI50 [35]: 16 µM
SMILES: CN(C)C/C=C/C(=O)Nc1ccc2c(C#N)cnc(Nc3cccc(Br)c3)c2c1
GI50 [2]: 7.59 µM | GI50 [3]: 19.3 µM | GI50 [4]: 15.8 µM | GI50 [5]: 19.1 µM | GI50 [7]: 16.6 µM | GI50 [8]: 19.7 µM | GI50 [10]: 15.3 µM | GI50 [11]: 17.4 µM | GI50 [13]: 18.6 µM | GI50 [16]: 14.5 µM | GI50 [17]: 26.9 µM | GI50 [18]: 33.9 µM | GI50 [19]: 23.7 µM | GI50 [21]: 17.6 µM | GI50 [23]: 4.32 µM | GI50 [26]: 24.8 µM | GI50 [27]: 18.4 µM | GI50 [29]: 15.7 µM
